Key:
[1] = test system: HFF; test: Antiviral activity was determined by the HCMV plaque assay using HFF cells; format: functional, cell-based; details: Homo sapiens
Summary of the method: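 HCMV Towne strain (plaque-purified isolate Po) on HFF monolayers grown in MEM with Earle's salts and 10% FBS. Inoculum held approximately 50 PFU. Compounds were dissolved in the overlay medium and plaques counted. IC50 came from linear regression of percent inhibition against log concentration. Ganciclovir was the positive control.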

[2] = test system: KB; test: Cytotoxicity in KB cells.; format: functional, cell-based; details: Homo sapiens
Summary of the method: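 KB cells grown in MEM with Hank's salts and 5% FBS. Growth was measured spectrophotometrically by crystal violet staining 2 days after drug treatment, in quadruplicate wells. IC50 was taken from linear regression of percent inhibition against log concentration. 2-Acetylpyridine thiosemicarbazone was the positive control.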

[3] = test system: KB; test: Antiviral activity was estimated by HSV-1 ELISA method.; format: functional, cell-based; details: Homo sapiens
Summary of the method: (§1)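 HSV-1 S-148 strain was assayed by enzyme immunoassay (ELISA) in quadruplicate wells. The reported value is the average IC50, taken from linear regression of percent inhibition against log drug concentration. Acyclovir served as the positive control, and sets were rejected if it deviated more than 1.5 standard deviations from its mean.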

[4] = test system: L1210; test: The in vitro cytotoxicity against L1210 cells was evaluated; format: functional, cell-based; details: Mus musculus
Summary of the method: (§2)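 L1210 cells were grown in static suspension in Fischer's medium with 10% heat-inactivated horse serum. Cells were counted at 0, 48 and 96 h across a range of compound concentrations. Growth rate is the ratio of control to treated population-doubling time; the 48–96 h rate was used if growth slowed. IC50 is the concentration giving 50% of control growth rate; highest concentration tested was 100 μM.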

[5] = test system: HFF; test: Cytotoxicity in HFF cells was estimated by the visual scoring of cells not affected by virus infection in the plaque reduction assay.; details: Homo sapiens
[6] = test system: KB; test: Antiviral activity was estimated by HSV-1 ELISA method (data of single experiment); format: functional, cell-based; details: Homo sapiens; summary of the method: as §1
[7] = test system: L1210; test: cytotoxicity in L1210 cell culture(cell proliferation inhibited by 50%); format: functional, cell-based; details: Mus musculus; summary of the method: as §2
[8] = test system: KB; test: Antiviral activity was estimated by HSV-1 ELISA method; format: functional, cell-based; details: Homo sapiens; summary of the method: as §1
[9] = test system: L1210; test: Cytotoxicity in L1210 cell culture(cell proliferation inhibited by 50%); format: functional, cell-based; details: Mus musculus; summary of the method: as §2
[10] = test system: HFF; test: Antiviral activity was estimated by the HCMV yield reduction experiments.; format: functional; details: Homo sapiens
Summary of the method: (§3)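 HCMV Towne strain yield reduction assay. Results are given as IC90, derived by linear regression of percent inhibition against log drug concentration. Ganciclovir was the positive control.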

[11] = test system: HFF; test: Antiviral activity was estimated by the HCMV yield reduction experiments; format: functional; details: Homo sapiens; summary of the method: as §3

SMILES	IC50 [1] [µM]	IC50 [2] [µM]	IC50 [3] [µM]	IC50 [4] [µM]	IC50 [5] [µM]	IC50 [6] [µM]	IC50 [7] [µM]	IC50 [8] [µM]	IC50 [9] [µM]	IC90 [10] [nM]	IC90 [11] [nM]
Nc1nnc(O)c2c1ccn2C1CCC(CO)O1 (stereo unspecified)	> 100	> 100	> 100	> 100	> 100	–	–	–	–	–	–
Nc1nnc(O)c2c1ccn2COC(CO)CO	> 100	> 100	–	–	> 100	> 100	> 100	–	–	–	–
Nc1nnc(O)c2c1c(Br)cn2COC(CO)CO	> 100	> 100	–	–	> 100	–	–	> 100	> 100	–	–
Nc1nnc(O)c2c1ccn2[C@@H]1O[C@H](CO)[C@@H](O)[C@H]1O	–	–	90	–	> 100	–	–	–	–	–	–
Nc1n[nH]c(=O)c2c1c(Br)cn2[C@@H]1O[C@H](CO)[C@@H](O)[C@@H]1O	2.7	15	20	18	32	–	–	–	–	6300	–
Nc1nnc(O)c2c1ccn2[C@@H]1O[C@H](CO)[C@@H](O)[C@@H]1O	> 100	–	90	100	> 100	–	–	–	–	–	–
Nc1n[nH]c(=O)c2c1c(Br)cn2[C@@H]1O[C@H](CO)[C@@H](O)[C@H]1O	0.1	–	2	–	–	–	–	–	–	40	–
Nc1n[nH]c(=O)c2c1ccn2[C@H]1C[C@H](O)[C@@H](CO)O1	> 100	> 100	128	–	> 100	–	–	–	> 100	–	–
Nc1nnc(O)c2c1c(Br)cn2C1CCC(CO)O1 (stereo unspecified)	12	10	27	38	32	–	–	–	–	10000	–
Nc1nnc(O)c2c1c(I)cn2C1O[C@H](CO)[C@@H](O)[C@H]1O (stereo partly specified)	0.4	–	4.5	0.02	–	–	–	–	–	20	–
Nc1nnc(O)c2c1c(Cl)cn2C1O[C@H](CO)[C@@H](O)[C@H]1O (stereo partly specified)	0.2	–	6.8	–	–	–	–	–	–	700	–
Nc1nc2c(ncn2COC(CO)CO)c(=O)[nH]1 [GANCICLOVIR]	7.7	–	–	–	–	3.5	–	–	–	–	1800

— ChEMBL document CHEMBL1129959, “Synthesis and antiproliferative and antiviral activity of carbohydrate-modified pyrrolo[2,3-d]pyridazin-7-one nucleosides” (J Med Chem, 1997)
